Experimental data published in ChEMBL document CHEMBL3046667, “Synthesis and herbicidal activity evaluation of novel β-carboline derivatives” (Molecules, 2012).

What follows are compounds tested on Brassica rapa subsp. oleifera (assay: Herbicidal activity against Brassica rapa subsp. oleifera). Conditions: not given.
Assay type: functional, organism-based
Method in brief: (§1)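 Compounds formulated as 10 g/L emulsified concentrates (DMSO solvent, Tween-80 emulsifier), diluted in water and applied to pot-grown plants in a greenhouse (23 ± 1 °C, 60 ± 5% RH, 8 h/day photoperiod). Distilled water and 2,4-D serve as references. Shoot height, root length and fresh weight are measured per cup. Percent inhibition is taken relative to water; mean of three repeats.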

SMILES | EC50
O=C(N/N=C\c1ccccc1)c1cc2c([nH]c3ccccc32)c(-c2ccccc2)n1 | 4.83 µM
O=C(N/N=C\c1ccc(C(F)(F)F)cc1)c1cc2c([nH]c3ccccc32)c(-c2ccccc2)n1 | 14.2 µM

The compounds below were run on Echinochloa crus-galli (assay: Herbicidal activity against Echinochloa crus-galli (barnyard grass)). Conditions: not given.
Assay type: functional, organism-based
Method in brief: as §1

SMILES | EC50
O=C(N/N=C\c1ccccc1)c1cc2c([nH]c3ccccc32)c(-c2ccccc2)n1 | 4.83 µM
O=C(N/N=C\c1ccc(C(F)(F)F)cc1)c1cc2c([nH]c3ccccc32)c(-c2ccccc2)n1 | 14.2 µM

Each compound was assayed on Brassica rapa subsp. oleifera (assay: Herbicidal activity against Brassica rapa subsp. oleifera assessed as growth inhibition at 10 ug/ml). Conditions: read-out: GI.
Assay type: functional
Method in brief: as §1

SMILES | inhibition of growth at 10 µg/mL
O=C(N/N=C\c1ccc([N+](=O)[O-])cc1)c1cc2c(cn1)[nH]c1ccccc12 | 30.9%
O=C(N/N=C\c1ccccc1O)c1cc2c(cn1)[nH]c1ccccc12 | 19.4%
COc1cc(/C=N\NC(=O)c2cc3c(cn2)[nH]c2ccccc23)ccc1O | 27.4%
O=C(N/N=C\c1ccco1)c1cc2c(cn1)[nH]c1ccccc12 | 2.59%
Cc1n[nH]c(Cl)c1/C=N\NC(=O)c1cc2c(cn1)[nH]c1ccccc12 | 32.2%
O=C(N/N=C\Nc1ccc(C(F)(F)F)cc1)c1cc2c(cn1)[nH]c1ccccc12 | 7.52%
O=C(NN=C(c1ccccc1)c1ccccc1)c1cc2c(cn1)[nH]c1ccccc12 | 0%
Cc1nc(C(=O)N/N=C\c2ccccc2)cc2c1[nH]c1ccccc12 | 37.2%
O=C(N/N=C\c1ccccc1)c1cc2c([nH]c3ccccc32)c(-c2ccccc2)n1 | 62.1%
O=C(N/N=C\c1ccccc1)c1cc2c([nH]c3ccccc32)c(-c2ccc(C(F)(F)F)cc2)n1 | 27.1%
O=C(N/N=C\c1ccccc1)c1cc2c([nH]c3ccccc32)c(-c2ccc(Cl)cc2)n1 | 67%
O=C(N/N=C\c1ccc(C(F)(F)F)cc1)c1cc2c([nH]c3ccccc32)c(-c2ccc(C(F)(F)F)cc2)n1 | 35.4%
O=C(N/N=C\c1ccc(C(F)(F)F)cc1)c1cc2c([nH]c3ccccc32)c(-c2ccccc2)n1 | 57.9%
O=C(N/N=C\c1ccc(C(F)(F)F)cc1)c1cc2c([nH]c3ccccc32)c(-c2ccc(Cl)cc2)n1 | 66.9%
O=C(N/N=C\c1ccccc1)C1Cc2c([nH]c3ccccc23)CN1 (stereo not drawn) | 3.75%
COc1ccc(/C=N\NC(=O)C2Cc3c([nH]c4ccccc34)CN2)cc1 (stereo not drawn) | 8.69%
COc1cc(/C=N\NC(=O)C2Cc3c([nH]c4ccccc34)CN2)cc(OC)c1OC (stereo not drawn) | 5.28%
O=C(N/N=C\Nc1ccc(C(F)(F)F)cc1)C1Cc2c([nH]c3ccccc23)CN1 (stereo not drawn) | 0%
O=C(N/N=C\c1ccccc1)c1cc2c(cn1)[nH]c1ccccc12 | 18.1%
COc1ccc(/C=N\NC(=O)c2cc3c(cn2)[nH]c2ccccc23)cc1 | 24.7%
COc1cc(/C=N\NC(=O)c2cc3c(cn2)[nH]c2ccccc23)cc(OC)c1OC | 16.3%
COc1cc(OC)c(/C=N\NC(=O)c2cc3c(cn2)[nH]c2ccccc23)c(OC)c1 | 13.8%
O=C(N/N=C\c1ccc(Cl)cc1)c1cc2c(cn1)[nH]c1ccccc12 | 18%
COc1ccc2c(c1)[nH]c1c(C)nccc12 [HARMINE] | 20.2%

These compounds were tested on Brassica rapa subsp. oleifera (assay: Herbicidal activity against Brassica rapa subsp. oleifera assessed as growth inhibition at 100 ug/ml). Conditions: read-out: GI.
Assay type: functional
Method in brief: as §1

SMILES | inhibition of growth at 100 µg/mL
O=C(N/N=C\c1ccc([N+](=O)[O-])cc1)c1cc2c(cn1)[nH]c1ccccc12 | 85.4%
O=C(N/N=C\c1ccccc1O)c1cc2c(cn1)[nH]c1ccccc12 | 50.1%
COc1cc(/C=N\NC(=O)c2cc3c(cn2)[nH]c2ccccc23)ccc1O | 63.2%
O=C(N/N=C\c1ccco1)c1cc2c(cn1)[nH]c1ccccc12 | 17.9%
Cc1n[nH]c(Cl)c1/C=N\NC(=O)c1cc2c(cn1)[nH]c1ccccc12 | 90.8%
O=C(N/N=C\Nc1ccc(C(F)(F)F)cc1)c1cc2c(cn1)[nH]c1ccccc12 | 23.7%
O=C(NN=C(c1ccccc1)c1ccccc1)c1cc2c(cn1)[nH]c1ccccc12 | 10.5%
Cc1nc(C(=O)N/N=C\c2ccccc2)cc2c1[nH]c1ccccc12 | 87%
O=C(N/N=C\c1ccccc1)c1cc2c([nH]c3ccccc32)c(-c2ccccc2)n1 | 100%
O=C(N/N=C\c1ccccc1)c1cc2c([nH]c3ccccc32)c(-c2ccc(C(F)(F)F)cc2)n1 | 82.3%
O=C(N/N=C\c1ccccc1)c1cc2c([nH]c3ccccc32)c(-c2ccc(Cl)cc2)n1 | 91.7%
O=C(N/N=C\c1ccc(C(F)(F)F)cc1)c1cc2c([nH]c3ccccc32)c(-c2ccc(C(F)(F)F)cc2)n1 | 76.5%
O=C(N/N=C\c1ccc(C(F)(F)F)cc1)c1cc2c([nH]c3ccccc32)c(-c2ccccc2)n1 | 100%
O=C(N/N=C\c1ccc(C(F)(F)F)cc1)c1cc2c([nH]c3ccccc32)c(-c2ccc(Cl)cc2)n1 | 93.7%
O=C(N/N=C\c1ccccc1)C1Cc2c([nH]c3ccccc23)CN1 (stereo not drawn) | 25.3%
COc1ccc(/C=N\NC(=O)C2Cc3c([nH]c4ccccc34)CN2)cc1 (stereo not drawn) | 37.1%
COc1cc(/C=N\NC(=O)C2Cc3c([nH]c4ccccc34)CN2)cc(OC)c1OC (stereo not drawn) | 33.5%
O=C(N/N=C\Nc1ccc(C(F)(F)F)cc1)C1Cc2c([nH]c3ccccc23)CN1 (stereo not drawn) | 16.4%
O=C(N/N=C\c1ccccc1)c1cc2c(cn1)[nH]c1ccccc12 | 55.6%
COc1ccc(/C=N\NC(=O)c2cc3c(cn2)[nH]c2ccccc23)cc1 | 71.6%
COc1cc(/C=N\NC(=O)c2cc3c(cn2)[nH]c2ccccc23)cc(OC)c1OC | 58.4%
COc1cc(OC)c(/C=N\NC(=O)c2cc3c(cn2)[nH]c2ccccc23)c(OC)c1 | 42.7%
O=C(N/N=C\c1ccc(Cl)cc1)c1cc2c(cn1)[nH]c1ccccc12 | 47.3%
O=C(O)COc1ccc(Cl)cc1Cl [2,4-DICHLOROPHENOXYACETIC ACID] | 100%
COc1ccc2c(c1)[nH]c1c(C)nccc12 [HARMINE] | 53.7%

The compounds below were run on Echinochloa crus-galli (assay: Herbicidal activity against Echinochloa crus-galli (barnyard grass) assessed as growth inhibition at 10 ug/ml). Conditions: read-out: GI.
Assay type: functional
Method in brief: as §1

SMILES | inhibition of growth at 10 µg/mL
O=C(N/N=C\c1ccc([N+](=O)[O-])cc1)c1cc2c(cn1)[nH]c1ccccc12 | 24.6%
O=C(N/N=C\c1ccccc1O)c1cc2c(cn1)[nH]c1ccccc12 | 18.1%
COc1cc(/C=N\NC(=O)c2cc3c(cn2)[nH]c2ccccc23)ccc1O | 13.3%
O=C(N/N=C\c1ccco1)c1cc2c(cn1)[nH]c1ccccc12 | 0%
Cc1n[nH]c(Cl)c1/C=N\NC(=O)c1cc2c(cn1)[nH]c1ccccc12 | 6.34%
O=C(N/N=C\Nc1ccc(C(F)(F)F)cc1)c1cc2c(cn1)[nH]c1ccccc12 | 0%
O=C(NN=C(c1ccccc1)c1ccccc1)c1cc2c(cn1)[nH]c1ccccc12 | 0%
Cc1nc(C(=O)N/N=C\c2ccccc2)cc2c1[nH]c1ccccc12 | 21.9%
O=C(N/N=C\c1ccccc1)c1cc2c([nH]c3ccccc32)c(-c2ccccc2)n1 | 30.4%
O=C(N/N=C\c1ccccc1)c1cc2c([nH]c3ccccc32)c(-c2ccc(C(F)(F)F)cc2)n1 | 19.4%
O=C(N/N=C\c1ccccc1)c1cc2c([nH]c3ccccc32)c(-c2ccc(Cl)cc2)n1 | 16.7%
O=C(N/N=C\c1ccc(C(F)(F)F)cc1)c1cc2c([nH]c3ccccc32)c(-c2ccc(C(F)(F)F)cc2)n1 | 9.76%
O=C(N/N=C\c1ccc(C(F)(F)F)cc1)c1cc2c([nH]c3ccccc32)c(-c2ccccc2)n1 | 27.9%
O=C(N/N=C\c1ccc(C(F)(F)F)cc1)c1cc2c([nH]c3ccccc32)c(-c2ccc(Cl)cc2)n1 | 24.1%
O=C(N/N=C\c1ccccc1)C1Cc2c([nH]c3ccccc23)CN1 (stereo not drawn) | 0%
COc1ccc(/C=N\NC(=O)C2Cc3c([nH]c4ccccc34)CN2)cc1 (stereo not drawn) | 0%
COc1cc(/C=N\NC(=O)C2Cc3c([nH]c4ccccc34)CN2)cc(OC)c1OC (stereo not drawn) | 2.51%
O=C(N/N=C\Nc1ccc(C(F)(F)F)cc1)C1Cc2c([nH]c3ccccc23)CN1 (stereo not drawn) | 0%
O=C(N/N=C\c1ccccc1)c1cc2c(cn1)[nH]c1ccccc12 | 11.8%
COc1ccc(/C=N\NC(=O)c2cc3c(cn2)[nH]c2ccccc23)cc1 | 17.5%
COc1cc(/C=N\NC(=O)c2cc3c(cn2)[nH]c2ccccc23)cc(OC)c1OC | 15.1%
COc1cc(OC)c(/C=N\NC(=O)c2cc3c(cn2)[nH]c2ccccc23)c(OC)c1 | 0%
O=C(N/N=C\c1ccc(Cl)cc1)c1cc2c(cn1)[nH]c1ccccc12 | 0%
O=C(O)COc1ccc(Cl)cc1Cl [2,4-DICHLOROPHENOXYACETIC ACID] | 100%
COc1ccc2c(c1)[nH]c1c(C)nccc12 [HARMINE] | 10.8%

These compounds were tested on Echinochloa crus-galli (assay: Herbicidal activity against Echinochloa crus-galli (barnyard grass) assessed as growth inhibition at 100 ug/ml). Conditions: read-out: GI.
Assay type: functional
Method in brief: as §1

SMILES | inhibition of growth at 100 µg/mL
O=C(N/N=C\c1ccc([N+](=O)[O-])cc1)c1cc2c(cn1)[nH]c1ccccc12 | 43.2%
O=C(N/N=C\c1ccccc1O)c1cc2c(cn1)[nH]c1ccccc12 | 47.6%
COc1cc(/C=N\NC(=O)c2cc3c(cn2)[nH]c2ccccc23)ccc1O | 33%
O=C(N/N=C\c1ccco1)c1cc2c(cn1)[nH]c1ccccc12 | 0%
Cc1n[nH]c(Cl)c1/C=N\NC(=O)c1cc2c(cn1)[nH]c1ccccc12 | 28.1%
O=C(N/N=C\Nc1ccc(C(F)(F)F)cc1)c1cc2c(cn1)[nH]c1ccccc12 | 0%
O=C(NN=C(c1ccccc1)c1ccccc1)c1cc2c(cn1)[nH]c1ccccc12 | 0%
Cc1nc(C(=O)N/N=C\c2ccccc2)cc2c1[nH]c1ccccc12 | 51.5%
O=C(N/N=C\c1ccccc1)c1cc2c([nH]c3ccccc32)c(-c2ccccc2)n1 | 73.9%
O=C(N/N=C\c1ccccc1)c1cc2c([nH]c3ccccc32)c(-c2ccc(C(F)(F)F)cc2)n1 | 31.2%
O=C(N/N=C\c1ccccc1)c1cc2c([nH]c3ccccc32)c(-c2ccc(Cl)cc2)n1 | 43.7%
O=C(N/N=C\c1ccc(C(F)(F)F)cc1)c1cc2c([nH]c3ccccc32)c(-c2ccc(C(F)(F)F)cc2)n1 | 35.7%
O=C(N/N=C\c1ccc(C(F)(F)F)cc1)c1cc2c([nH]c3ccccc32)c(-c2ccccc2)n1 | 60.3%
O=C(N/N=C\c1ccc(C(F)(F)F)cc1)c1cc2c([nH]c3ccccc32)c(-c2ccc(Cl)cc2)n1 | 57.9%
O=C(N/N=C\c1ccccc1)C1Cc2c([nH]c3ccccc23)CN1 (stereo not drawn) | 15%
COc1ccc(/C=N\NC(=O)C2Cc3c([nH]c4ccccc34)CN2)cc1 (stereo not drawn) | 8.62%
COc1cc(/C=N\NC(=O)C2Cc3c([nH]c4ccccc34)CN2)cc(OC)c1OC (stereo not drawn) | 23.8%
O=C(N/N=C\Nc1ccc(C(F)(F)F)cc1)C1Cc2c([nH]c3ccccc23)CN1 (stereo not drawn) | 0%
O=C(N/N=C\c1ccccc1)c1cc2c(cn1)[nH]c1ccccc12 | 35.9%
COc1ccc(/C=N\NC(=O)c2cc3c(cn2)[nH]c2ccccc23)cc1 | 29.6%
COc1cc(/C=N\NC(=O)c2cc3c(cn2)[nH]c2ccccc23)cc(OC)c1OC | 37.1%
COc1cc(OC)c(/C=N\NC(=O)c2cc3c(cn2)[nH]c2ccccc23)c(OC)c1 | 12.6%
O=C(N/N=C\c1ccc(Cl)cc1)c1cc2c(cn1)[nH]c1ccccc12 | 0%
O=C(O)COc1ccc(Cl)cc1Cl [2,4-DICHLOROPHENOXYACETIC ACID] | 100%
COc1ccc2c(c1)[nH]c1c(C)nccc12 [HARMINE] | 32.5%
